Measurements from ChEMBL document CHEMBL3120079, “NF-κB inhibitors from Eurycoma longifolia” (J Nat Prod, 2014).
In brackets after ≈: the same amount, converted by molar mass. Activity calls are given as the source filed them.

Legend:
[1] = (§1) Inhibition of NF-kappaB activity in TNF-alpha stimulated human HEK-293/NF-kB-luc cells incubated for 30 mins prior to TNF-alpha challenge for 4 hrs by luciferase reporter gene assay
Outline: (§2)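 HEK293/NF-κB-luc cells were prestained with 2 μM CMFDA for 1 h, reseeded at 4 × 10^4 cells/well overnight in phenol red-free, serum-free DMEM, pretreated 30 min with compound or 0.1% DMSO vehicle, then stimulated with TNF-α 2 ng/mL for 4 h. Lysates were read for firefly luciferase, normalized to CMFDA fluorescence for cell number. Screen at 30 μM; IC50 determined for selected compounds.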

Homo sapiens [2] = species: Homo sapiens; assay: Inhibition of NF-kappaB activity in TNF-alpha stimulated human HEK-293/NF-kB-luc cells at 30 uM incubated for 30 mins prior to TNF-alpha challenge for 4 hrs by luciferase reporter gene assay; outline: as §2
HEK293 = assay: Growth inhibition of TNF-alpha stimulated human HEK-293/NF-kB-luc cells assessed as cell viability at 30 uM incubated for 30 mins prior to TNF-alpha challenge for 4 hrs by CellTracker Green CMFDA staining; type: cell-based; details: hek293, 4 h
Outline: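 Cells loaded 1 h with 2 μM CellTracker Green CMFDA in serum-free medium, reseeded at 4 × 10^4 cells/well overnight in phenol red-free, FBS-free DMEM. Pretreated with test compound or vehicle (0.1% DMSO) for 30 min, then TNF-α 2 ng/mL for 4 h. After lysis, CMFDA fluorescence was compared with vehicle-treated cells.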

Homo sapiens [3] = species: Homo sapiens; assay: as §1; outline: as §2
[4] = Toxicity against brine shrimp; type: organism-based; details: artemia, in vivo; read-out: LD50 (the source's name)
[5] = Acute toxicity in po dosed mouse; type: organism-based; details: in vivo
[6] = Homo sapiens, HEK293, read-out: IC50

IC50 [1, 6] | inhibition (Homo sapiens [2]) | inhibition (Homo sapiens [3]) | IC50 [1] | Structure (SMILES) | Activity (HEK293) | LC50 [4] | LD50 [5]
6.2 µM | > 50% | – | – | CC1=CC(=O)[C@@H](O)[C@@]2(C)C1=CC(=O)[C@]1(C)[C@@H]2[C@@H](O)[C@@H]2OC(=O)[C@H]1[C@H]2C | Non-toxic | – | –
– | – | inactive | – | COc1cc2ccc(=O)oc2c(O)c1OC | Non-toxic | – | –
1.9 µM | > 50% | – | – | CC1=CC(=O)[C@@H](O)[C@]2(C)[C@H]3C(=O)[C@H](O)[C@H](C)[C@@H]4CC(=O)O[C@H](C[C@@H]12)[C@]34C | Non-toxic | – | –
3.8 µM | > 50% | – | – | CC1=C[C@H](O)[C@@H](O)[C@@]2(C)[C@H]1CC(=O)[C@@]1(C)[C@H]3C(=O)O[C@H]([C@@H]3C)[C@H](O)[C@@H]12 [EURYCOLACTONE E] | Non-toxic | – | –
– | – | inactive | – | COc1cc(C(=O)O)cc(OC)c1O | – | – | –
– | – | – | Not Active | CC1=CC(=O)[C@]2(C)[C@H]3[C@@H](O)[C@@H]4OC(=O)[C@@H]([C@H]4C)[C@]3(C)C(=O)C[C@@H]12 [LAURYCOLACTONE A] | Non-toxic | – | –
1.5 µM | > 50% | – | – | CC1=CC(=O)[C@@H](O)[C@]2(C)[C@H]3[C@@H](O)[C@@H]4OC(=O)[C@@H]([C@H]4C)[C@]3(C)[C@H](O)C[C@@H]12 | Non-toxic | – | –
1.5 µM | – | – | – | C=C1C(=O)O[C@@H]2C3O[C@]3(C)CC/C=C(\C)CC[C@@H]12 (stereo partly drawn) | Non-toxic | – | –
29.3 µM | > 50% | – | – | COC(=O)c1nccc2c1[nH]c1ccccc12 | Non-toxic | – | –
– | – | inactive | – | COc1cc(C(=O)O)ccc1O | – | – | –
– | – | inactive | – | COc1cc(C=O)ccc1O | – | – | –
3.8 µM | > 50% | – | – | O=c1ccc2nccc3c4ccc(O)cc4n1c23 | Non-toxic | – | –
7.4 µM | > 50% | – | – | COc1ccc2c3ccnc4ccc(=O)n(c2c1)c43 | Non-toxic | – | –
– | inactive | – | – | O=c1ccc2nccc3c4ccc(O[C@@H]5O[C@H](CO)[C@@H](O)[C@H](O)[C@H]5O)cc4n1c23 | Non-toxic | – | –
– | – | inactive | – | O=C(O)c1ccc(O)c(-c2cc(C(=O)O)ccc2O)c1 | – | – | –
23.3 µM | > 50% | – | – | COc1ccc(-c2oc3c(OC)c(OC)c(OC)c(OC)c3c(=O)c2OC)cc1OC [3,5,6,7,8,3',4'-HEPTAMETHOXYFLAVONE] | Non-toxic | – | –
– | – | – | Not Active | CC1=CC(=O)[C@@]2(C)C1=CC(=O)[C@]1(C)[C@@H]2[C@@H](O)[C@@H]2OC(=O)[C@H]1[C@H]2C [LAURYCOLACTONE B] | Non-toxic | – | –
19.5 µM | > 50% | – | – | COc1cc2c3ccnc4ccc(=O)n(c2cc1OC)c43.Cl | Non-toxic | – | –
– | – | inactive | – | C[C@@H]1CC[C@]2(C(=O)O[C@@H]3O[C@H](CO)[C@@H](O)[C@H](O)[C@H]3O)CC[C@]3(C)C(=CC[C@@H]4[C@@]5(C)CC[C@H](O)[C@@](C)(CO)[C@@H]5CC[C@]43C)[C@@H]2[C@]1(C)O [PEDUNCULOSIDE] | Non-toxic | – | –
– | – | inactive | – | COc1cc2ccc(=O)oc2cc1O [SCOPOLETIN] | Non-toxic | – | –
– | – | inactive | – | COc1cc(C)c2c(=O)cc(C[C@H](C)O)oc2c1[C@@H]1O[C@H](CO)[C@@H](O)[C@H](O)[C@H]1OC(=O)/C=C/c1ccc(O)cc1 | – | – | –
– | – | inactive | – | CC(=O)O[C@@H](CC[C@@H](OC(C)=O)[C@]1(C)CC[C@H]([C@@](C)(O)CCC=C(C)C)O1)[C@@]1(C)CC[C@H]([C@@](C)(O)CCC=C(C)C)O1 | Non-toxic | – | –

Structure (SMILES) | IC50 [1, 6] | inhibition (Homo sapiens [2]) | inhibition (Homo sapiens [3]) | IC50 [1] | Activity (HEK293) | LC50 [4] | LD50 [5]
CC1=CC(=O)[C@@H](O)[C@@]2(C)[C@H]1CC(=O)[C@@]1(C)[C@H]3C(=O)O[C@H]([C@@H]3C)[C@H](O)[C@@H]12 [EURYCOMALACTONE] | 0.5 µM | > 50% | – | – | Non-toxic | – | –
C=C1[C@@H](O)[C@@]2(O)OC[C@]34[C@H]2[C@@]2(C)[C@H](O)C(=O)C=C(C)[C@@H]2C[C@H]3OC(=O)[C@H](O)[C@@]14O [EURYCOMANONE] | 2.4 µM | > 50% | – | – | Non-toxic | 3.5 µg/mL (≈ 8.57 µM) | 50 mg/kg
C[C@H]1[C@H]2OC(=O)[C@@H]1[C@]1(C)C(=O)C=C3[C@H](C)CC(=O)[C@@H](O)[C@]3(C)[C@H]1[C@H]2O | 18.4 µM | > 50% | – | – | Non-toxic | – | –
CC1=CC(=O)[C@@H](O)[C@]2(C)[C@H]3[C@@]4(O)OC[C@@]35[C@@H](C[C@@H]12)OC(=O)[C@H](O)[C@@]5(O)[C@@H](C)[C@H]4O | 0.7 µM | > 50% | – | – | Non-toxic | 10.3 µg/mL (≈ 25.1 µM) | –
CC1=CC(=O)[C@@H](O)[C@@]2(C)[C@H]1[C@@H](O)[C@H]1OC(=O)C3[C@@H](C)[C@H](O)[C@H](O)[C@H]2[C@]31C (stereo partly drawn) [LONGILACTONE] | 4.7 µM | > 50% | – | – | Non-toxic | 145 µg/mL (≈ 395 µM) | –
CC1=CC(=O)[C@@H](O)[C@]2(C)[C@H]3[C@@H](O)[C@H](O)[C@H](C)[C@]4(O)[C@@H](O)C(=O)O[C@H](C[C@@H]12)[C@]34C | 1 µM | > 50% | – | – | Non-toxic | 324 µg/mL (≈ 816 µM) | –
COc1c(O)c2nccc3c4ccccc4n(c1=O)c23 [PICRASIDINE Q] | – | inactive | – | – | Non-toxic | – | –
